Assay outcomes as filed in PubChem BioAssay.
S100A4 MyoIIA – S100A4-myosin IIA interaction inhibition; P26447; S100A4/TAMRA-MyoIIA peptide fluorescence polarization; inhibition, % at 10.7 µM; 0.14% of 360,000 active; AID 652163;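 active means mean inhibition of at least 70% across replicates, with every replicate also reaching that level; inconclusive means mean inhibition reaches 70% but some replicates fall short; inactive means mean inhibition below 70%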
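Compound dosing: one dose per compound; test system: human S100A4 monomer with TAMRA-labelled myosin IIA peptide; probe or stimulus: TAMRA-labelled myosin IIA heavy-chain peptide probe, 5 nM; medium: HEPES buffer with Ca2+, pH 7.2; schedule: 5 min incubation before reading; benchmarks: neutral control DMSO, positive control TFP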
GSIS activator – primary screen for activators of insulin secretion dependent on glucose, INS-1E cells, GLuc reporter luminescence; INS-1E GLuc reporter insulin secretion, 2-3 h; activation, % at 16.6 µM; 0.61% of 370,000 active;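 active means lowest replicate activation of at least 40%, so every replicate reaches that level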;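 further: 0% = median of neutral control wells and 100% = median of IBMX positive control wells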
RAD54 inh – RAD54 (human) branch migration inhibition; Q92698; RAD54 Holliday junction branch migration, FAM/BHQ fluorescence; inhibition, % at 10.4 µM; 0.14% of 360,000 active; AID 602329;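 active means mean normalized replicate activity at least 40 and at least half of replicates scoring 40 or more; inconclusive means only one of the two criteria met; inactive means mean below 40 and under half of replicates reaching 40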;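 further: 0% = median of neutral control wells and 100% = median of positive control wells; inhibitors cause a drop in the FAM fluorescence signal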
Target sequence (Q92698 whole entry, looked up): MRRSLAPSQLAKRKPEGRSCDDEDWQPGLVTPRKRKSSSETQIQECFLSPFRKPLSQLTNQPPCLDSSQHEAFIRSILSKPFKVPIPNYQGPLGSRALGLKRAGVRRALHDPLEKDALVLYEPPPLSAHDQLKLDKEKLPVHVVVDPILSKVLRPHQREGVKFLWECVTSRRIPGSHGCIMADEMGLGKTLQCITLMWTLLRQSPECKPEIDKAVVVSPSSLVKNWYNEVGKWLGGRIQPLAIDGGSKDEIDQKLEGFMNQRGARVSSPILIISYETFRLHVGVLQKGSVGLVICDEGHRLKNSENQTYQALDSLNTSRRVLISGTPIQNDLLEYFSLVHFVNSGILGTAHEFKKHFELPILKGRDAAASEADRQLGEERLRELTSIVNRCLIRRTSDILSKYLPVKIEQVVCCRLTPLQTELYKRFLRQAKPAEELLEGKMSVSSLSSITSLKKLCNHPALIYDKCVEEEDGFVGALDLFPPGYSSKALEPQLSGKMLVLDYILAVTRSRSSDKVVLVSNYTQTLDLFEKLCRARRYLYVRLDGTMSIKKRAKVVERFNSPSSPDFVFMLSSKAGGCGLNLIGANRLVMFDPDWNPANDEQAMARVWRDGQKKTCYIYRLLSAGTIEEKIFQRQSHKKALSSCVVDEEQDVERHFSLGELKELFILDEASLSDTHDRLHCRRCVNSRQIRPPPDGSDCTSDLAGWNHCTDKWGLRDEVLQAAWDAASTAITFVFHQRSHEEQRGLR
RAD52 inh – blocks human RAD52 DNA annealing; P43351; recombinant RAD52 DNA annealing, FRET fluorescence; inhibition, % at 18.7 µM; 0.46% of 360,000 active;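 active means every replicate showing at least 50% inhibition; inconclusive means mean inhibition at least 50% but not in every replicate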
AF4-AF9 inh – blocks AF4 peptide binding to human AF9; AlphaScreen, biotin-AF4 peptide binding to FLAG-AF9; 0.47% of 350,000 active; inhibition, % at 10 µM; AID 651704; P42568;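 active means every replicate reaching a set inhibition limit, whatever the replicate mean, cut at about 25% in these data; inconclusive means mean inhibition reaches that limit but some replicates miss it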;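 further: 0% = plate neutral control median and 100% = total signal loss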
Rad54 DNA ctr – binds DNA, flagging false Rad54 inhibitor hits. shares compounds with RAD54 inh. Acridine orange-DNA displacement, fluorescence polarization, 20 min. AC50, µM (top dose mostly 35 µM), for inactives: at the highest dose activity change, negative = DNA binding. 8% of 460 active. AID 651673;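 active means signal drop giving an AC50 within twice the top valid tested concentration of each sample, actives reach about 35 µM in these data; inactive means activity opposite to expected, plus the rest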;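 further: polarization loss reports compound binding to salmon sperm DNA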
Starred values were filed as active, the others as inactive; i = inactive; u = inconclusive; x = no result given. Most compounds without a hit are left out; they make up all but 1.3% or so of the library.

SMILES	S100A4 MyoIIA	GSIS activator	RAD54 inh	RAD52 inh	AF4-AF9 inh	Rad54 DNA ctr
Cn1c(C(=O)NCCN2CCCCCC2)cc2c(=O)n(C)c3ccccc3c21	0	-3	56*	38	-1	-6%
C[C@H](CO)N1C[C@H](C)[C@@H](CN(C)Cc2ccc(C(F)(F)F)cc2)Oc2c(NC(=O)c3cnccn3)cccc2C1=O	-10	-8	3	-7	-3	x
CC1CCN(CCCNC(=O)c2cc3c(=O)n(C)c4ccccc4c3n2C)CC1	-2	-5	59*	27	1	-17%
O=c1c2ccccc2oc2cc(NCCCN3CCOCC3)ccc12	-3	47	66*	29	-5	-16%
COc1ccccc1CNC(=O)c1cccs1	x	x	63*	x	x	11%
Cc1ccc(Nc2nc(NCCO)c3ccccc3n2)cc1C	-3	-13	22	27	18	x
COc1cc2nc(NCCCN3CCN(C)CC3)n3nc(-c4ccccc4)nc3c2cc1OC	x	x	102*	x	x	4%
CCCC(=O)Nc1ccc2c(c1)OC[C@@H](C)N(C(=O)c1cnccn1)C[C@H](C)[C@H](OC)CN(C)C2=O	-35	-4	-2	-4	0	x
CCN(CC)CCCNc1nc(-c2ccccc2)nc2ccccc12	x	x	85*	x	x	-8%
CCCCN(CC)CCCNC(=O)c1cc2c(=O)n(C)c3ccccc3c2n1C	-3	2	61*	40	3	-13%
O=C(Nc1ccc(C2=NCCN2)cc1)c1ccc(C(=O)Nc2ccc(C3=NCCN3)cc2)c(Cl)c1	-7	8	u	73*	21	-6%
COc1ccccc1C(C[N+](=O)[O-])c1c(N)n(C)c(=O)n(C)c1=O (centres undefined)	0	-23	0	-8	-5	x
COc1ccc(NC(=O)N(C)C[C@@H]2Oc3ccc(NC(=O)C4CC4)cc3CC(=O)N([C@H](C)CO)C[C@@H]2C)cc1	13	13	-4	-1	-6	x
O=C(COc1ccc2c(c1)oc(=O)c1ccccc12)NCCCN1CCOCC1	-2	-9	u	18	-4	i
C[C@H](CO)N1C[C@H](C)[C@H](CN(C)C(=O)NC2CCCCC2)OCCCC[C@H](C)Oc2ccc(NS(=O)(=O)c3cccs3)cc2C1=O	5	-9	-2	-24	0	x
O=C(Nc1ccc(NC(=O)c2ccc(Cl)cc2Cl)cc1)c1ccc2c(c1)OCO2	-8	15	-1	2	-8	x
O=C(NCC[C@H]1CC[C@@H](NC(=O)c2cnccn2)[C@H](CO)O1)c1ccc2c(c1)OCO2	-1	10	1	-3	0	x
CCN(CC)CCCNc1nc2cc(OC)c(OC)cc2c2nc(-c3cccnc3)nn12	x	x	115*	x	x	-8%
COc1cc2[nH]c3c(=O)n(CCN(C(C)C)C(C)C)cnc3c2cc1OC	x	x	u	x	x	7%
NC(=O)NCC#Cc1ccc2c(c1)[C@]1(C(=O)N2)[C@H](c2ccccc2OCCO)N2[C@H](c3ccccc3)[C@H](c3ccccc3)OC(=O)[C@H]2[C@@H]1C(=O)N1CCCCCCC1	11	x	x	-23	3	x
CCCN(C)C[C@@H]1OCc2cn(nn2)CCCC(=O)N([C@@H](C)CO)C[C@@H]1C	10	8	2	10	-2	x
Cc1ccc(S(=O)(=O)N[C@@H]2CC[C@H](CC(=O)NCCc3ccncc3)O[C@@H]2CO)cc1	-11	16	-6	7	0	x
COc1ccc(C(=O)NNC(=O)c2ccncc2)cc1	x	1	1	x	x	x
CN1CCCC1CCNc1ccc2c(=O)c3ccccc3oc2c1 (centres undefined)	0	x	92*	44	-12	-13%
C[C@@H]1CCCCO[C@H](CN(C)S(=O)(=O)c2cn(C)cn2)[C@@H](C)CN([C@@H](C)CO)C(=O)c2cc(NS(=O)(=O)c3cccs3)ccc2O1	-5	1	-4	-9	0	x
SMILES	S100A4 MyoIIA	GSIS activator	RAD54 inh	RAD52 inh	AF4-AF9 inh	Rad54 DNA ctr
CCN(CC)CCCNc1nc2cc(OC)c(OC)cc2c2nc(-c3ccccc3)nn12	x	-12	106*	x	x	0%
Cc1ccc(S(=O)(=O)Nc2cccc3c2O[C@H](CN(C)C(=O)Nc2ccc4c(c2)OCO4)[C@@H](C)CN([C@H](C)CO)C3=O)cc1	-10	-2	-12	-10	1	x
CC(C)NC(=O)N(C)C[C@@H]1Oc2cc(C#CC3CC3)ccc2S(=O)(=O)N([C@@H](C)CO)C[C@@H]1C	-12	0	-2	11	-1	x
Nc1nc(NCC2CCCO2)nc(Nc2ccc(F)cc2)c1[N+](=O)[O-] (centres undefined)	x	-2	5	x	x	x
COc1ccc(S(=O)(=O)N(C)C[C@H]2Oc3ccc(NC(=O)Nc4ccc(F)cc4)cc3C(=O)N([C@@H](C)CO)C[C@@H]2C)cc1	-3	-22	-6	24	0	x
O=C(Cc1ccccn1)N1[C@H](CO)[C@@H]2c3ccccc3NC[C@@H]21	-4	-4	8	-58	1	x
COCCNC(=O)C[C@@H]1CC[C@@H](NS(=O)(=O)c2ccc(C)cc2)[C@H](CO)O1	2	8	1	9	-1	x
